Data: ChEMBL document CHEMBL2396633, “Effects of cytoprotective antioxidants on lymphocytes from representative mitochondrial neurodegenerative diseases” (Bioorg Med Chem, 2013)
Calls of active or inactive are those of the source. The calls are words filed in the database; no cut-off is given here.

What was measured:
Bos taurus [1] = species on record: Bos taurus; assay: Inhibition of NADH-ubiquinone oxidoreductase in bovine heart mitochondria after 5 mins by spectrophotometric analysis relative to control
Method in brief: (§1)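 Bovine heart submitochondrial particles, 12 µg, incubated 5 min at 39 °C with compound in 50 mM phosphate pH 7.4, 0.25 M sucrose, 1 mM MgCl₂, 2 mM KCN, plus antimycin A. Reaction started with 50 µM NADH and 50 µM coenzyme Q₁; NADH loss read at 340 nm. K_I derived. Mean of three experiments in triplicate.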

[2] = Inhibition of NADH-ubiquinone oxidoreductase in bovine heart mitochondria after 5 mins by spectrophotometric analysis; set-up: species or system Bos taurus; method in brief: as §1
GM15850 [3] = assay: Effect on total ATP level in Friedreich's ataxia disease patient GM15850 cells at 25 uM after 48 hrs by bioluminescence assay relative to control; format: functional, Homo sapiens
Method in brief: (§2)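 Lymphocytes were adapted to glucose-free RPMI with 25 mM galactose for at least one week. Cells at 2 × 10⁵ cells/mL were given compound at final 5, 10 or 25 µM for 48 h at 37 °C, 5% CO₂. Total intracellular ATP was measured by luciferase bioluminescence kit and expressed as % of untreated control.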

GM15850 [4] = assay: Effect on total ATP level in Friedreich's ataxia disease patient GM15850 cells at 10 uM after 48 hrs by bioluminescence assay relative to control; format: functional, Homo sapiens; method in brief: as §2
GM15850 [5] = assay: Effect on total ATP level in Friedreich's ataxia disease patient GM15850 cells at 5 uM after 48 hrs by bioluminescence assay relative to control; format: functional, Homo sapiens; method in brief: as §2
[6] = Effect on total ATP level in Leber's optic atrophy disease patient GM10744 cells at 25 uM after 48 hrs by bioluminescence assay relative to control; format: functional, Homo sapiens; method in brief: as §2
[7] = Effect on total ATP level in Leber's optic atrophy disease patient GM10744 cells at 10 uM after 48 hrs by bioluminescence assay relative to control; format: functional, Homo sapiens; method in brief: as §2
[8] = Effect on total ATP level in Leber's optic atrophy disease patient GM10744 cells at 5 uM after 48 hrs by bioluminescence assay relative to control; format: functional, Homo sapiens; method in brief: as §2
[9] = Effect on total ATP level in CoQ10-deficient human GM17932 cells at 25 uM after 48 hrs by bioluminescence assay relative to control; format: functional; method in brief: as §2
[10] = Effect on total ATP level in CoQ10-deficient human GM17932 cells at 10 uM after 48 hrs by bioluminescence assay relative to control; format: functional; method in brief: as §2
[11] = Effect on total ATP level in CoQ10-deficient human GM17932 cells at 5 uM after 48 hrs by bioluminescence assay relative to control; format: functional; method in brief: as §2
Homo sapiens [12] = species on record: Homo sapiens; assay: Antioxidant activity in Leber's optic atrophy disease patient GM10744 cells assessed as suppression of diethyl maleate-induced ROS generation at 0.025 to 2.5 uM preincubated for 18 hrs prior to diethyl maleate-challenge measured after 1 hr by FACS flow cytometric analysis in presence of DCFH-DA; format: functional
Method in brief: (§3)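 Lymphocytes (Coriell, RPMI with 15% FBS) or CCRF-CEM cells (RPMI with 10% FBS), 2.5 × 10⁵ cells/mL, exposed to compounds for 18 h at 37 °C, then 5 mM diethyl maleate for 1 h. Cells washed in PBS, loaded with 10 µM DCFH-DA in PBS/10 mM glucose for 25 min at 37 °C in the dark. DCF read by flow cytometry (488 nm excitation, 530 nm emission). Mean ± S.E.M., three experiments in duplicate.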

Homo sapiens [13] = species on record: Homo sapiens; assay: Antioxidant activity in Alzheimer's disease patient AG06849 cells assessed as suppression of diethyl maleate-induced ROS generation at 0.025 to 2.5 uM preincubated for 18 hrs prior to diethyl maleate-challenge measured after 1 hr by FACS flow cytometric analysis in presence of DCFH-DA; format: functional; method in brief: as §3
CCRF-CEM [14] = assay: Antioxidant activity in human CCRF-CEM cells assessed as suppression of diethyl maleate-induced ROS generation at 0.25 uM preincubated for 18 hrs prior to diethyl maleate-challenge measured after 1 hr by FACS flow cytometric analysis in presence of DCFH-DA; format: functional, cell-based; method in brief: as §3
CCRF-CEM [15] = assay: Antioxidant activity in human CCRF-CEM cells assessed as suppression of diethyl maleate-induced ROS generation at 2.5 uM preincubated for 18 hrs prior to diethyl maleate-challenge measured after 1 hr by FACS flow cytometric analysis in presence of DCFH-DA; format: functional, cell-based; method in brief: as §3
CCRF-CEM [16] = assay: Antioxidant activity in human CCRF-CEM cells assessed as suppression of diethyl maleate-induced ROS generation preincubated for 18 hrs prior to diethyl maleate-challenge measured after 1 hr by FACS flow cytometric analysis in presence of DCFH-DA; format: functional, cell-based; method in brief: as §3
Bos taurus [17] = species on record: Bos taurus; assay: Inhibition of NADH oxidase activity of bovine heart mitochondrial […] at 5 uM after 5 mins by spectrophotometric analysis relative to control; values are per cent of control
Bos taurus [18] = species on record: Bos taurus; assay: Inhibition of NADH oxidase activity of bovine heart mitochondrial […] at 1 uM after 5 mins by spectrophotometric analysis relative to control; values are per cent of control
Bos taurus [19] = species on record: Bos taurus; assay: Inhibition of NADH oxidase activity of bovine heart mitochondrial […] at 10 uM after 5 mins by spectrophotometric analysis relative to control; values are per cent of control
CCRF-CEM [20] = assay: Cytoprotective activity against diethyl maleate-induced oxidative stress in human CCRF-CEM cells assessed as cell viability at 0.5 uM preincubated for 15 hrs prior to diethyl maleate-challenge measured after 6 hrs by hemocytometer-based assay; format: functional
Method in brief: (§4)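 Cells seeded at 5 × 10⁵ cells/mL, preincubated with 0.5 or 2.5 µM compound at 37 °C, 5% CO₂, then given 5 mM diethyl maleate for 6 h. Viable cells counted by trypan blue exclusion on a hemocytometer. Viability expressed as % of untreated control. Three independent experiments in triplicate, mean ± S.E.M.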

Homo sapiens [21] = species on record: Homo sapiens; assay: Cytoprotective activity against diethyl maleate-induced oxidative stress in Parkinson's disease patient GM15010 cells assessed as cell viability at 0.5 uM preincubated for 15 hrs prior to diethyl maleate-challenge measured after 6 hrs by hemocytometer-based assay; format: functional; method in brief: as §4
Homo sapiens [22] = species on record: Homo sapiens; assay: Cytoprotective activity against diethyl maleate-induced oxidative stress in Leigh's syndrome patient GM13740 cells assessed as cell viability at 0.5 uM preincubated for 15 hrs prior to diethyl maleate-challenge measured after 6 hrs by hemocytometer-based assay; format: functional; method in brief: as §4
Homo sapiens [23] = species on record: Homo sapiens; assay: Cytoprotective activity against diethyl maleate-induced oxidative stress in Alzheimer's disease patient AG06849 cells assessed as cell viability at 0.5 uM preincubated for 15 hrs prior to diethyl maleate-challenge measured after 6 hrs by hemocytometer-based assay; format: functional; method in brief: as §4
GM15850 [24] = assay: Cytoprotective activity against diethyl maleate-induced oxidative stress in Friedreich's ataxia disease patient GM15850 cells assessed as cell viability at 0.5 uM preincubated for 15 hrs prior to diethyl maleate-challenge measured after 6 hrs by hemocytometer-based assay; format: functional; details: Homo sapiens; method in brief: as §4
Homo sapiens [25] = species on record: Homo sapiens; assay: Cytoprotective activity against diethyl maleate-induced oxidative stress in Leber's optic atrophy disease patient GM10744 cells assessed as cell viability at 0.5 uM preincubated for 15 hrs prior to diethyl maleate-challenge measured after 6 hrs by hemocytometer-based assay; format: functional; method in brief: as §4

IC50 [2] | Ki [2] | residual activity (Bos taurus [17]) | residual activity (Bos taurus [18]) | residual activity (Bos taurus [19]) | SMILES | Activity (GM15850 [3]) | Activity (GM15850 [4]) | Activity (GM15850 [5]) | Activity [6] | Activity [7] | Activity [8] | Activity [9] | Activity [10] | Activity [11] | Activity (Homo sapiens [12]) | Activity (Homo sapiens [13]) | Activity (CCRF-CEM [14]) | Activity (CCRF-CEM [15]) | Activity (CCRF-CEM [16]) | further results
1000 nM | 700 nM | 22% | 50% | 15% | Cc1nc(N(C)C)nc(CCCCCCCCCCO)c1O | 27.7% | 46.3% | 77.2% | 20.7% | 45.6% | 75.5% | 46.4% | 86.1% | 98.8% | Active | Active | Active | Active | Dose-dependent effect | Imax (Bos taurus [1]): 85%
> 200000 nM | > 200000 nM | 82.4% | 93% | 61.5% | CCCCCCCCCCC1=C(C)C(=O)C(OC)=C(OC)C1=O [DECYLUBIQUINONE] | 62.7% | 76.4% | 92.8% | 47% | 63.4% | 75.1% | 71.1% | 86.2% | 100% | Active | Active | Active | Active | Dose-dependent effect | Activity (CCRF-CEM [20]): Active; Activity (Homo sapiens [21]): Active; Activity (Homo sapiens [22]): Active; Activity (Homo sapiens [23]): Active; Activity (GM15850 [24]): Active; Activity (Homo sapiens [25]): Active
